From PubChem BioAssay
OX1R antag-1: antagonists of human orexin 1 receptor (OX1R). Orexin/Hypocretin receptor type 1 (Homo sapiens), O43613. OX1R-expressing cells, FRET antagonist read-out. inhibition, % at 6.6 µM. 330,000 compounds, 1.8% hits. AID 485270, 2010; in the data active = inhibition mostly above about 38%, no sharp cut-off; inactive = mostly below about 40%;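 note: 0% = agonist challenge alone and 100% = reference antagonist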
CHO parental Ca: ATP-evoked calcium signal inhibitors, parental CHO, primary screen, counter-screen for OX1R antagonist project, cell-based, fluorescence, Fluo-8 calcium dye; parental CHO-K1, ATP-induced calcium, Fluo-8 fluorescence; inhibition, % at 5.6 µM; 330,000 compounds, 0.63% hits; AID 463079, 2010;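 active = inhibition above that plate's mean sample inhibition plus 3 SD, cut at about 26% in these data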;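 note: 0% = ATP-challenged DMSO wells and 100% = DMSO wells without ATP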
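Material: parental CHO cells / Compound: single nominal dose of 5.6 µM per compound / Signal: Fluo-8 fluorescence / Replicates: singlicate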
GPR7 antag: GPR7 receptor antagonists, primary screen, cell-based, fluorescence, single concentration; Neuropeptides B/W receptor type 1 (Homo sapiens), P48145; GPR7-expressing cells, fluorescence antagonist assay; inhibition, % at 4.4 µM; 290,000 compounds, 1.1% hits; AID 1861, 2009; in the data active = inhibition above about 16%, passing the limit was not always enough;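 note: cells stimulated with the agonist NPW; 0% = agonist with vehicle and 100% = vehicle without agonist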
Target sequence (P48145 whole entry, looked up): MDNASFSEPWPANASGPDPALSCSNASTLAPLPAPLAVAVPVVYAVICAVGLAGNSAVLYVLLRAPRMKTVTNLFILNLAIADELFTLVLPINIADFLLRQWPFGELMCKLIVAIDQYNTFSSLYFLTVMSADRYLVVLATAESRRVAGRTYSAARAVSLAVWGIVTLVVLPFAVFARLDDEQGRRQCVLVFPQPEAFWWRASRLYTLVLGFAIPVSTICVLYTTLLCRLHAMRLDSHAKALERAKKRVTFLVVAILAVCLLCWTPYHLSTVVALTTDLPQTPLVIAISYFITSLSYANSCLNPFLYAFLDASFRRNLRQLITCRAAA
GalR3 antag: GalR3 antagonists in HEK293 cells, primary screen, cell-based, fluorescence readout. 360,000 compounds, 0.44% hits. inhibition, % at 3 µM. Galanin receptor type 3 (Homo sapiens), O60755. AID 651719, 2012. HEK293 GalR3-CNG cAMP membrane potential fluorescence; galR3 body fused to GalR1 C-terminus;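 active = inhibition above the screen-wide average plus 3 SD, cut at about 13% in these data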;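 note: forskolin and galanin both at EC90 stimulate the cells; cAMP rise reported by CNG channel membrane potential dye signal; 0% = forskolin plus galanin with DMSO and 100% = forskolin alone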
Target sequence (O60755 1-299 limits assumed): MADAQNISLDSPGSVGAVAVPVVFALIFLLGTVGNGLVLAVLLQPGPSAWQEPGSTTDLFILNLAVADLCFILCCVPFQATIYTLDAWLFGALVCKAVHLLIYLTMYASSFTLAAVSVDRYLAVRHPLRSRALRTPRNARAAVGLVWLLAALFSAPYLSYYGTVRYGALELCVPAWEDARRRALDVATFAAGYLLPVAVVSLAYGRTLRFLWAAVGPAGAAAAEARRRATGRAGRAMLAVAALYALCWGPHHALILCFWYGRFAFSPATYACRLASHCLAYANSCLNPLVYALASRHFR
OX1R antag-2: OX1R (HCRTR1) antagonists, primary screen, fluorescence, CHO/OX1R cells, Fluo-8 calcium, orexin A. Orexin/Hypocretin receptor type 1 (Homo sapiens), O43613. Fluo-8 calcium fluorescence. 330,000 compounds, 0.43% hits. AID 434989, 2010. inhibition, % at 5 µM;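 active = inhibition above its plate's threshold, mean inhibition of all tested compounds on the plate plus 3 SD, cut at about 37% in these data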;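 note: 0% = orexin A challenge wells and 100% = SB-334867-A antagonist wells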
An asterisk follows results filed as active. Only some compounds are listed: those with a hit (about 3.1% of all), similar ones and a draw of the others.

`Cc1ccc(S(=O)(=O)N2[C@@H](Cc3ccccc3)CO[C@H]2CC(=O)c2ccccc2)cc1` gave GalR3 antag -6.
For CCC(CC)C(=O)Nc1cccc(C(=O)Nc2ccc(S(N)(=O)=O)cc2)c1 the results were OX1R antag-1 19, CHO parental Ca -4, GPR7 antag -18, GalR3 antag -3 and OX1R antag-2 -9.
For O=S(=O)(NCCCc1ccccc1)c1cccc2nsnc12 the results were OX1R antag-1 27, CHO parental Ca -13, GPR7 antag -12, GalR3 antag -1 and OX1R antag-2 2.
For Nc1ccccc1O the results were OX1R antag-1 32*, CHO parental Ca -16 and OX1R antag-2 -7.
Cc1cc(=O)oc2cc(O)cc(O)c12 was read as GalR3 antag -1.
For CCOc1ccc(S(=O)(=O)N2CCN(c3ccc(C)cc3C)CC2)cc1 the results were OX1R antag-1 9, CHO parental Ca 27*, GPR7 antag -10 and OX1R antag-2 -18.
For CCCS(=O)(=O)NC(=O)C1(C)CCCN(C(=O)c2ccc(C(=O)OC)cc2)C1 (stereo not drawn) the results were GalR3 antag -6.
`O=C(Nc1ncccn1)c1cccc(F)c1` gave OX1R antag-1 14, CHO parental Ca -5, GPR7 antag -11, GalR3 antag -4 and OX1R antag-2 -6.
CCCOC(=O)c1ccc(NC(=O)c2cc(Cl)ccc2OC)cc1 was read as OX1R antag-1 66*, CHO parental Ca -1, GPR7 antag 0, GalR3 antag -5 and OX1R antag-2 9.
For COc1cc(-c2nc3c4ccccc4nc(=S)n3[nH]2)cc(OC)c1OC the results were OX1R antag-1 12, CHO parental Ca -4, GPR7 antag -13, GalR3 antag -2 and OX1R antag-2 6.
CCCNC(=O)Cn1c(=O)/c(=C\c2ccc(-c3ccc([N+](=O)[O-])cc3)o2)s/c1=C\C(=O)C(C)(C)C was read as OX1R antag-1 12, CHO parental Ca 59*, GPR7 antag 0 and OX1R antag-2 75*.
For COc1ccc(OC)c(CCNC(=O)CCC(=O)N2CCOc3ccc(C)cc32)c1 the results were OX1R antag-1 39*, CHO parental Ca -7, GPR7 antag 7 and OX1R antag-2 -17.
`COc1ccc(C2=C(N)c3ccccc3C2=O)cc1` gave OX1R antag-1 45*, CHO parental Ca 3, GPR7 antag 10 and OX1R antag-2 0.
O=C(Nc1cccc(-c2csc(-c3ccccc3)n2)c1)c1cccs1 was read as OX1R antag-1 67*, CHO parental Ca -6, GPR7 antag -20, GalR3 antag 0 and OX1R antag-2 0.
`CCn1c(SCC(=O)Nc2ccc3c(c2)OCCO3)nnc1-c1c[nH]c2ccccc12` gave OX1R antag-1 38*, CHO parental Ca -16, GPR7 antag -11 and OX1R antag-2 -10.
Screening COC(=O)/C=C/c1oc2ccccc2c1C returned OX1R antag-1 21, CHO parental Ca -13, GPR7 antag -13, GalR3 antag -3 and OX1R antag-2 -12.
Screening O=C1CSC(=S)N1/N=C/c1cc(Br)c(O)c(Br)c1 returned OX1R antag-1 46, CHO parental Ca 75*, GPR7 antag 31 and OX1R antag-2 90*.
Screening Cc1cc(NC(=O)COC(=O)CC2CCCC2)c([N+](=O)[O-])cc1C returned OX1R antag-1 2, CHO parental Ca -13, GPR7 antag -25, GalR3 antag -2 and OX1R antag-2 -24.
For OC(CNCc1ccc(Cl)cc1)(c1ccccc1)c1ccc(F)cc1 (stereo not drawn) the results were OX1R antag-1 19, CHO parental Ca -31, GPR7 antag 2, GalR3 antag -5 and OX1R antag-2 -35.
For COc1ccc(/C=C/C(=O)c2ccc(OC)cc2OC)c(OC)c1 the results were OX1R antag-1 51*, CHO parental Ca 3, GPR7 antag -7, GalR3 antag -7 and OX1R antag-2 -16.
`CCCNC(=O)C1(C)CCCN(C(=O)c2c(C)noc2C)C1` (stereo not drawn) gave GalR3 antag -6.
For CC(C)c1cccc(C(C)C)c1NC(=O)COC(=O)c1ccc2c(c1)S(=O)(=O)c1ccccc1C2=O the results were OX1R antag-1 16, CHO parental Ca -8, GPR7 antag -15, GalR3 antag -3 and OX1R antag-2 -11.
Screening Nc1[nH]c(C(=O)c2ccccc2)c(-c2ccccc2C(F)(F)F)c1C(=O)NCCc1cccs1 returned GalR3 antag -4.
Cc1cc(C)cc(CC(=O)N2CCC2(C)C(=O)NS(=O)(=O)c2ccc(C(C)(C)C)cc2)c1 (stereo not drawn) was read as GalR3 antag -8.
For O=C(NS(=O)(=O)c1ccccc1[N+](=O)[O-])[C@H]1O[C@@H](n2ccc(=O)[nH]c2=O)[C@H](O)[C@@H]1O the results were GalR3 antag -1.
O=C(Nc1ccc(Cl)c(Cl)c1)Nc1ccccc1NS(=O)(=O)c1cccs1 was read as OX1R antag-1 66, CHO parental Ca 35*, GPR7 antag -7, GalR3 antag -1 and OX1R antag-2 2.
Screening CCCCn1c(N)c(N(Cc2ccccc2OC)C(=O)c2ccc([N+](=O)[O-])s2)c(=O)[nH]c1=O returned OX1R antag-1 50*, CHO parental Ca -17, GalR3 antag -3 and OX1R antag-2 -23.
`O=C(Nc1cccc(-c2cn3cccnc3n2)c1)c1cccs1` gave OX1R antag-1 15, CHO parental Ca -8, GPR7 antag 0, GalR3 antag 1 and OX1R antag-2 -1.
For O=C(O)CCN1C(=O)c2ccccc2C1=O the results were OX1R antag-1 8, CHO parental Ca -5, GPR7 antag 18*, GalR3 antag -2 and OX1R antag-2 -15.
O=C(Cn1nc(C(=O)O)c2ccccc2c1=O)Nc1ccc(Br)cc1 was read as OX1R antag-1 30, CHO parental Ca -7, GPR7 antag -14, GalR3 antag -5 and OX1R antag-2 20.
For CC(=O)OCCN1C(=O)c2cccc3cc([N+](=O)[O-])cc(c23)C1=O the results were OX1R antag-1 69*, CHO parental Ca -14 and OX1R antag-2 -3.
CC(=O)C1=C(C)N(Cc2ccc(F)cc2)C(=S)NC1c1cccc(Cl)c1 (stereo not drawn) was read as GalR3 antag -7.
For COc1ccccc1Nc1nc(-c2cccnc2)cs1 the results were OX1R antag-1 38*, CHO parental Ca -19, GPR7 antag 20, GalR3 antag -10 and OX1R antag-2 -27.
